For one assay, the system named is NCI-H226. Put plainly: Antiproliferative activity against human NCI-H226 cells assessed as reduction in cell viability after 48 hrs by CellTiter-Blue assay. The assay is classed as functional. The conditions noted are these: NCI-H226, 48 h, read-out: LC50 (the source's name). Put shortly:
(§1)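 Cells grown in RPMI1640 with 10% FBS at 37 °C, 5% CO₂. 5,000–10,000 cells/well were pre-incubated overnight, and a time-zero CellTiter-Blue read was taken. Six 10-fold dilutions (top final 10 μM) were applied for 48 h, followed by 0.125 mg/mL CellTiter-Blue for 2–4 h. Resorufin fluorescence was read at ex 560/em 590 nm. […] Triplicates.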
A general note: The colour change of resazurin is a common sign of viable cells or microbes.

Assay [1] concerns MV4-11. Briefly: Induction of apoptosis in human MV4-11 cells harboring wild type p53/FLT3-ITD mutant assessed as c-FLIP degradation at 50 to 200 nM after 24 hrs by Western blot analysis. The assay is classed as functional, cell-based. In a few lines:
(§2)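 Cells (1,500,000 per well) grown 12 h, then drug-treated as specified. Lysed in RIPA buffer, sonicated, centrifuged, protein normalized by BCA. Run on 4–12% Bis-Tris gels in MES, transferred, probed overnight at 4 °C with primary antibodies at 1/1000. Actin served as reference for LC3-II quantitation.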
For orientation: In western blotting, separated proteins are transferred to a membrane and probed.

The test system of a further assay is HCC 2998. Put plainly: Antiproliferative activity against human HCC2998 cells assessed as reduction in cell viability after 48 hrs by CellTiter-Blue assay. The assay is classed as functional. The note with it: HCC 2998, 48 h, read-out: LC50 (the source's name). In a few lines:
as §1

The test system of another assay is RS4-11. Put plainly: Upregulation of P21WAF1/Cip1 protein expression in human RS4:11 cells harboring wild type p53/FLT3 at 50 to 200 nM after 24 hrs by Western blot analysis. The assay is classed as functional, cell-based. Put shortly: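 RS4;11 cells were cultured in RPMI-1640 with 10% FBS and HL-60 cells in IMDM with 20% FBS. Cells were plated at 1,500,000 per well, grown 12 h, then drug-treated. Lysis was in RIPA buffer with sonication and centrifugation, and loading was normalized by BCA. Lysates were run on 4–12% Bis-Tris gels in MES buffer and transferred, and membranes were probed overnight at 4 °C with 1/1000 primary antibodies.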

A further assay concerns NCI-H522. Briefly: Antiproliferative activity against human NCI-H522 cells assessed as reduction in cell viability after 48 hrs by CellTiter-Blue assay. The assay is classed as functional. The conditions noted are these: NCI-H522, 48 h, read-out: LC50 (the source's name). In a few lines: as §1
A further assay has as its system TK-10. Put plainly: Antiproliferative activity against human TK10 cells assessed as reduction in cell viability after 48 hrs by CellTiter-Blue assay. The assay is classed as functional. The conditions noted are these: TK-10, 48 h, read-out: LC50 (the source's name). In a few lines: (§3)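 NCI-60 panel lines grown in RPMI1640 with 10% FBS at 37 °C, 5% CO₂. Seeded at 5,000–10,000 cells/well and pre-incubated overnight. Exposed for 48 h to six 10-fold dilutions (top final 10 μM), with a time-zero plate read at dosing. CellTiter-Blue (0.125 mg/mL) for 2–4 h, fluorescence 560/590 nm, triplicate curves.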

The next assay concerns MCF7. Briefly: Antiproliferative activity against human MCF7 cells assessed as reduction in cell viability after 48 hrs by CellTiter-Blue assay. The assay is classed as functional. The note with it: MCF7, 48 h, read-out: LC50 (the source's name). Put shortly:
as §1

In the next assay the test system is HL-60. Put plainly: Effect on c-Flip protein degradation in p53 null human HL60 cells harboring wild type FLT3 at 50 to 200 nM after 24 hrs by Western blot analysis. The assay is classed as functional, cell-based. Put shortly:
as §2

For a further assay, the system named is SR. Briefly: […] in human SR cells harboring wild type p53 assessed as pro-caspase 3 cleavage at 50 to 200 nM after 24 hrs by Western blot analysis. The assay is classed as cell-based.
The next assay concerns HOP-62. Put plainly: Antiproliferative activity against human HOP62 cells assessed as reduction in cell viability after 48 hrs by CellTiter-Blue assay. The assay is classed as functional. The conditions noted are these: HOP-62, 48 h, read-out: LC50 (the source's name). In a few lines:
as §1

A further assay has as its system SF-268. Briefly: Antiproliferative activity against human SF268 cells assessed as reduction in cell viability after 48 hrs by CellTiter-Blue assay. The assay is classed as functional. The conditions noted are these: SF-268, 48 h, read-out: LC50 (the source's name). Put shortly:
as §1

For a further assay, the system named is RPMI-8226. Briefly: Antiproliferative activity against human RPMI8226 cells assessed as reduction in cell viability after 48 hrs by CellTiter-Blue assay. The assay is classed as functional. The note with it: RPMI-8226, 48 h, read-out: LC50 (the source's name). Put shortly:
as §1

The subject of a further assay is PC-3. Briefly: Antiproliferative activity against human PC3 cells assessed as reduction in cell viability after 48 hrs by CellTiter-Blue assay. The assay is classed as functional. The conditions noted are these: PC-3, 48 h, read-out: LC50 (the source's name). Put shortly: as §1
A further assay has as its system NCI-H23. Put plainly: Antiproliferative activity against human NCI-H23 cells assessed as reduction in cell viability after 48 hrs by CellTiter-Blue assay. The assay is classed as functional. The conditions noted are these: NCI-H23, 48 h, read-out: LC50 (the source's name). Put shortly: as §1
In a further assay the test system is K562. Briefly: Antiproliferative activity against human K562 cells assessed as reduction in cell viability after 48 hrs by CellTiter-Blue assay. The assay is classed as functional. The conditions noted are these: K562, 48 h, read-out: LC50 (the source's name). In a few lines:
as §1

The target of the next assay is Histone deacetylase 5 (Homo sapiens, UniProt Q9UQL6). Briefly: Inhibition of recombinant human HDAC5 using Boc-Lys (trifluoroacetyl)-AMC as substrate preincubated for 1 hr followed by substrate addition and measured after 2 hrs by fluorescence based micro plate reader analysis. Put shortly: (§4)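 Recombinant enzyme was preincubated with serially varied inhibitor for 1 h at 30 °C. Boc-Lys(trifluoroacetyl)-AMC was then added to a final 50 μM and incubated 2 h at 30 °C. The reaction was stopped with developer containing trypsin and TSA, and fluorescence (ex 360/em 460 nm) was read 30 min later. Inhibition was taken relative to control wells and fitted to a variable-slope log(inhibitor) curve. Values are the mean of at least three experiments.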

The test system of the next assay is SF-539. Briefly: Antiproliferative activity against human SF539 cells assessed as reduction in cell viability after 48 hrs by CellTiter-Blue assay. The assay is classed as functional. The note with it: SF-539, 48 h, read-out: LC50 (the source's name). In a few lines:
as §1

A further assay deals with Histone deacetylase 9 (Homo sapiens, UniProt Q9UKV0). Put plainly: Inhibition of recombinant human C-terminal His-tagged HDAC9 (604 to 1066 residues) expressed in baculovirus infected Sf9 cells using Boc-Lys (trifluoroacetyl)-AMC as substrate preincubated for 1 hr followed by substrate addition and measured after 2 hrs by fluorescence based micro plate reader analysis. Put shortly: as §4

The subject of the next assay is SW-620. Put plainly: Antiproliferative activity against human SW620 cells assessed as reduction in cell viability after 48 hrs by CellTiter-Blue assay. The assay is classed as functional. The note with it: SW-620, 48 h, read-out: LC50 (the source's name). In a few lines:
as §3

The test system of a further assay is HCT-116. Put plainly: Antiproliferative activity against human HCT116 cells assessed as reduction in cell viability after 48 hrs by CellTiter-Blue assay. The assay is classed as functional. The note with it: HCT-116, 48 h, read-out: LC50 (the source's name). Put shortly: as §1
Assay [2] has as its system MV4-11. Put plainly: Down regulation of MDM2 expression in human MV4-11 cells harboring wild type p53/FLT3-ITD mutant at 50 to 200 nM after 24 hrs by Western blot analysis. The assay is classed as functional, cell-based. In a few lines:
as §2

In the next assay the test system is U-251. Put plainly: Antiproliferative activity against human U251 cells assessed as reduction in cell viability after 48 hrs by CellTiter-Blue assay. The conditions noted are these: U-251, 48 h, read-out: LC50 (the source's name). The assay is classed as functional. Put shortly: as §3
A further assay concerns MOLM-14. Put plainly: Antiproliferative activity agaisnt human MOLM14 cells expressing wild type p53/FLT3-ITD mutant assessed as cell death at 10 uM after 48 hrs by CellTiter-blue assay. The assay is classed as functional, cell-based.

Activity calls are given as the source filed them. The calls are words filed in the database; no cut-off is given here. Bounds are passed on as bounds.

Sequence of Histone deacetylase 5 (Q9UQL6 whole entry): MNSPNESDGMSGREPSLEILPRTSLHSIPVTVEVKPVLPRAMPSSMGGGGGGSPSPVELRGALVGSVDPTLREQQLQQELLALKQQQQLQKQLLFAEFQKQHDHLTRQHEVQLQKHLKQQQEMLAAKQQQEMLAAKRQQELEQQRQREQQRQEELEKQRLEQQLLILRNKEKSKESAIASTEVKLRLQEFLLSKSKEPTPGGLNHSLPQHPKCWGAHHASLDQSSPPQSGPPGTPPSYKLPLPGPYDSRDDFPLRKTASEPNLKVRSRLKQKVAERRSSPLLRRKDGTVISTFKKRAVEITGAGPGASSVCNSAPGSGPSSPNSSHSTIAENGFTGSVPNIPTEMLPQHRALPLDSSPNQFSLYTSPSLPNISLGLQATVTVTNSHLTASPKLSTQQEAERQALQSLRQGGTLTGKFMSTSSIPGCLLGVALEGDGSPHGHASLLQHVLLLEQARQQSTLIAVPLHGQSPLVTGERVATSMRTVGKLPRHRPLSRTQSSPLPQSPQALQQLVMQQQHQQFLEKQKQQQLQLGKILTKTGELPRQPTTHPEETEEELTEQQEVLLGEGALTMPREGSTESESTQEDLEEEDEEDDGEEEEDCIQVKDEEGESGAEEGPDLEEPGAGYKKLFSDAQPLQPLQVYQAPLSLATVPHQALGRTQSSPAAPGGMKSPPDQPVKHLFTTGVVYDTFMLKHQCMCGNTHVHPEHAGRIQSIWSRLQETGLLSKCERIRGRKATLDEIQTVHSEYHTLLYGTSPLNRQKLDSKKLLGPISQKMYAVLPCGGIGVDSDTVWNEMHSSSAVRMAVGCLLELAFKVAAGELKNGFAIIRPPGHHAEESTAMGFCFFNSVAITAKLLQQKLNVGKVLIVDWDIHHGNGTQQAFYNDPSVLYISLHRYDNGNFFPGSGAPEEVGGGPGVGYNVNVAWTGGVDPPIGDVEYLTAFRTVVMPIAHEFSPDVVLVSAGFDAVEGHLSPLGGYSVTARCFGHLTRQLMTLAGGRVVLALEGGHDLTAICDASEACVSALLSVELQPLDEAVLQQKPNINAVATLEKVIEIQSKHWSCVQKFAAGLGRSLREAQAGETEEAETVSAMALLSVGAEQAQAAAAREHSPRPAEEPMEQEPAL
Sequence of Histone deacetylase 9 (Q9UKV0 whole entry, the tested form may be a part): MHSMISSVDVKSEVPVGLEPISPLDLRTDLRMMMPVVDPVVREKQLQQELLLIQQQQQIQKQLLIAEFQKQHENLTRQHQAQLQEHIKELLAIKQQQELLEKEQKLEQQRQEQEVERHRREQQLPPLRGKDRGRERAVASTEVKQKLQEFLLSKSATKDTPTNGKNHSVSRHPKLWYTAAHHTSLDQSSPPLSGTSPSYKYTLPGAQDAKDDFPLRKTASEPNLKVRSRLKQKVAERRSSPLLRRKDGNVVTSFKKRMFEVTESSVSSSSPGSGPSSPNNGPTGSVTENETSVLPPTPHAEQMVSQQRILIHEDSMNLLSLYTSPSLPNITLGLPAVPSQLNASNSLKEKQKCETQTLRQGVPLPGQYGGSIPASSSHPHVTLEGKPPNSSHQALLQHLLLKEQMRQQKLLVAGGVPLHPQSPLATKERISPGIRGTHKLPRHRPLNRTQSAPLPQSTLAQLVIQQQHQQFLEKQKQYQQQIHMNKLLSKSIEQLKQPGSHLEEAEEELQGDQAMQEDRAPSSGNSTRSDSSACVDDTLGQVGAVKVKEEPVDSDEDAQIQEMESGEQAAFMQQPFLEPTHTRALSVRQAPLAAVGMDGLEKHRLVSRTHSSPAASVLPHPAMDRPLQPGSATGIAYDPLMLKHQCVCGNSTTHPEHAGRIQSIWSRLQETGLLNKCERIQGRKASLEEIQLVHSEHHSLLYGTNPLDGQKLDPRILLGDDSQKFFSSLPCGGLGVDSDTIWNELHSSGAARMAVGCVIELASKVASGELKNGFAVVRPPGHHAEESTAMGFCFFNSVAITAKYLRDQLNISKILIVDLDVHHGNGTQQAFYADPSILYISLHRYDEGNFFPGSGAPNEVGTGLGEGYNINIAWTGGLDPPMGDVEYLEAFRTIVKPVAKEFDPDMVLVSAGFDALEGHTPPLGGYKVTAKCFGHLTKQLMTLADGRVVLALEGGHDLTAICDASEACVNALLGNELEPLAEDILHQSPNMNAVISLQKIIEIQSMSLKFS

In general, IC50 refers to the point on the concentration scale where inhibition reaches its midpoint. With `CCCNNC(=O)/C=C/c1ccc(CNCCc2c(C)[nH]c3ccccc23)cc1.O=C(O)C(F)(F)F`, the CC50 with NCI-H226 is 0.46 µM; in the assay with HCC 2998, 1.76 µM; with NCI-H522 it was > 10 µM; in the assay on TK-10 it was > 10 µM; in the assay on MCF7 it was > 10 µM; in the assay with HOP-62, > 10 µM. Also, the CC50 in the assay with SF-268, in the assay on RPMI-8226, in the assay on PC-3, with NCI-H23, in the assay on K562 and in the assay on SF-539 was > 10 µM each time. Besides, the CC50 with SW-620 was > 10 µM; with HCT-116, 0.879 µM; in the assay on U-251 it was 4.28 µM. Further, the result with MV4-11 [1], in the assay on RS4-11, in the assay with HL-60, with SR, with MV4-11 [2] and in the assay on MOLM-14 was Active. Besides, the IC50 on Histone deacetylase 5 and at Histone deacetylase 9 was > 10 µM each time.
